Assay outcomes deposited in PubChem by several laboratories.
An excerpt weighted towards active compounds, which were near 2.1% of everything screened.
KLK5 inh: kallikrein 5 (human) inhibition | Q9Y337 | recombinant hK5, fluorogenic AMC substrate cleavage | inhibition, % at 5 µM | 210,000 compounds, 0.59% hits | AID 873;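 active = inhibition of 40% or more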
Target sequence (Q9Y337 67-293 limits assumed): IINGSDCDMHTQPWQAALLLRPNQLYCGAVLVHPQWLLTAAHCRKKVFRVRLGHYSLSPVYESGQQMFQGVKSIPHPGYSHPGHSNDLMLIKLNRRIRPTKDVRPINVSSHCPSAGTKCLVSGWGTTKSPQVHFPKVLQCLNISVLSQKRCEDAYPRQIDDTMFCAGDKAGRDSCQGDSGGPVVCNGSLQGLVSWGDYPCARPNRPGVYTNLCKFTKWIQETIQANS
FXIa inh: factor XIa (human) inhibition. P03951. purified FXIa, Boc-Glu-Ala-Arg-AMC fluorogenic substrate. inhibition, % at 5 µM. 220,000 compounds, 0.14% hits;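 active = inhibition of at least 40%; inactive = inhibition below 40%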;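 note: fluorescence of freed AMC excited at 355 nm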
EP2 mod: EP2 receptor (human) modulation | P43116 | EP2-expressing cells, cAMP HTRF FRET, PGE2 co-stimulation | induction, % at 25 µM | 260,000 compounds, 0.83% hits;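 active = compounds whose cAMP rise, as percent of the full-agonist control response, exceeds 60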;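 note: rat C6 glioma line stably carrying human EP2 under a CMV promoter; the protocol text gives 20 µM as final concentration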
Target sequence (P43116 whole entry, looked up): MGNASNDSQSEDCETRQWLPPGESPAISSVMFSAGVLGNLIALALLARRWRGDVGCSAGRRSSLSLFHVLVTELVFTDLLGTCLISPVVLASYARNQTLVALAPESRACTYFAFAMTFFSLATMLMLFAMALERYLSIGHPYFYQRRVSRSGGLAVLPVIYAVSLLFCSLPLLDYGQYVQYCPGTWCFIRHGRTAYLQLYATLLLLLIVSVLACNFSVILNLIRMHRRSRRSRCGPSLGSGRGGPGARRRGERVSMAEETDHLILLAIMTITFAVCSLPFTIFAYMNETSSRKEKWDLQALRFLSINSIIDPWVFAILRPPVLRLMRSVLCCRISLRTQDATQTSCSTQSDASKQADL
Thrombin inh: inhibitors of human thrombin; P00734; alpha-thrombin, Boc-VPR-AMC fluorogenic substrate cleavage; inhibition, % at 5 µM; 220,000 compounds, 0.26% hits; AID 1046;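 active = inhibition at or above 40%; inactive = inhibition below 40%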
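Material: human alpha-thrombin enzyme / Medium: pH 7.5 Tris (50 mM) with NaCl 150 mM, Tween 20 0.05% / Compound: single-point dosing at 5 µM, 0.2% DMSO / Incubation: enzyme reaction carried out at room temperature / Detection: AMC fluorescence, 355/460 nm / Read-out basis: percent inhibition scaled between no-compound controls and no-enzyme blanks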
PGE2 EP2 inh: EP2 receptor (human) inhibition; inhibition, % at 25 µM; C6 glioma cells expressing human EP2, cAMP TR-FRET; cells stimulated with saturating PGE2; 260,000 compounds, 0.52% hits;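 active = percent inhibition above 40 after rounding to a whole number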;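 note: rat C6 glioma host cells with rolipram phosphodiesterase inhibitor present; the protocol text gives 20 µM as final concentration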
FXIIa inh: inhibitors of human coagulation factor XIIa; P00748; purified FXIIa, Boc-QGR-AMC fluorogenic substrate, 2 h; inhibition, % at 5 µM; 220,000 compounds, 0.3% hits; AID 800; in the data active = inhibition above about 40%
Each line names hits and unclear results; the compound was inactive in the other large screens; ! = not active in a repeat.

NC(=O)c1ccsc1NC(=O)c1nc(-c2ccccc2)n(-c2ccccc2)n1	Thrombin inh 44
CCn1c(C)nc2cc(C(=O)N/N=C/c3ccc(OC)cc3)ccc21	none
CCSc1cc(N2CCCC2)nc(-c2ccccc2)n1	EP2 mod 64
O=C(CN(Cc1cccs1)C(=O)CCC(=O)Nc1nccs1)NCc1ccccc1	KLK5 inh 105, FXIIa inh 107
CCN(CC)CCNC(=O)c1ccc2c(c1NCCO)C(=O)c1ccccc1C2=O	PGE2 EP2 inh 56
O=C(N/N=C/c1ccccc1F)NC1CCCCC1	none
COc1ccc(S(=O)(=O)NCc2c(-c3ccccc3)noc2C)c(OC)c1	FXIa inh 58.8
CO/N=C\C(=N\Nc1ccc(OC)cc1)C(=O)c1ccccc1	EP2 mod 62
O=C(c1cnn2cccnc12)N1C2CCC1CC(c1ccc(F)cc1)C2 (stereo not given)	none (no result: KLK5 inh, FXIa inh, Thrombin inh, PGE2 EP2 inh, FXIIa inh)
CCSc1nnc(NC(=O)[C@H](C)N2C(=O)C3CC=CCC3C2=O)s1 (stereo not given in full)	KLK5 inh 45.9, FXIa inh 56.4
CC(=O)c1cccc(NC(=O)c2csc(-n3nc(C)cc3C(F)(F)F)n2)c1	KLK5 inh 56
COc1ccc(C2=NNC(c3cccnc3)=Nc3ccc(OC)cc32)cc1	none
COc1ccc(C(O)CN2CCC(O)(c3cccc(C)c3)CC2)cc1OC (stereo not given)	none (no result: KLK5 inh, FXIa inh, Thrombin inh, FXIIa inh)
CCN(CC)C(=O)c1c(-c2ccccc2)oc2ccc(OC)cc12	EP2 mod 64
O=C1CSC(=O)N1Cc1ccccc1F	none (no result: KLK5 inh, FXIa inh, Thrombin inh, FXIIa inh)
O=C(CCCl)N1c2ccccc2Sc2ccccc21	EP2 mod 69.6 (no result: KLK5 inh, FXIa inh, Thrombin inh, FXIIa inh)
O=C(NNC(=O)C(c1ccccc1)c1ccccc1)c1cccs1	KLK5 inh 56, Thrombin inh 104
CCC(=O)c1cn(CC(=O)N2CCC(C)CC2)c2ccccc12	none (no result: KLK5 inh, FXIa inh, Thrombin inh, FXIIa inh)
COc1cc2nncc(SCc3ccc(Cl)c(Cl)c3)c2cc1OC	PGE2 EP2 inh 54.3 (no result: KLK5 inh, FXIa inh, Thrombin inh, FXIIa inh)
Cc1cccc2cc(C#N)c(NC3CCCCC3)nc12	EP2 mod 78 (no result: KLK5 inh, FXIa inh, Thrombin inh, FXIIa inh)
Cc1c2cc[n+](CCN3CCCCC3)cc2c(C)c2c1[nH]c1ccc(O)cc12	PGE2 EP2 inh 51 (no result: KLK5 inh, FXIa inh, Thrombin inh, FXIIa inh)
COc1cccc(NC(=O)CCN2CCCC(C)C2)c1 (stereo not given)	none (no result: KLK5 inh, FXIa inh, Thrombin inh, FXIIa inh)
CCCCCC(=O)Nc1cccc(C2=NOC3(C2)C[C@@H](C(N)=O)N(C(=O)c2cc([N+](=O)[O-])cc([N+](=O)[O-])c2C)C3)c1 (stereo not given in full)	FXIa inh 40.5
CC(CO)(CO)NCc1ccc(-c2ccccc2)cc1	Thrombin inh 46
CCn1c(SCC(=O)Nc2cccc(C(=O)OC)c2)nc2c1c(=O)n(C)c(=O)n2C	none (no result: KLK5 inh, FXIa inh, Thrombin inh, FXIIa inh)
O=C(Nc1sc(NC(=O)c2cccs2)nc1-c1cccs1)c1ccccc1	EP2 mod 60.8 (no result: KLK5 inh, FXIa inh, Thrombin inh, FXIIa inh)
O=C(Nc1ccccc1-c1nnn(CC(=O)N2CCc3ccccc3C2)n1)C1CCC1	KLK5 inh 56
O=C(COC(=O)COc1ccccc1[N+](=O)[O-])NC1CCCC1	none
CC(C)OCCCn1c(=S)[nH]c2cc3c(cc2c1=O)OCO3	KLK5 inh 45, Thrombin inh 44
Cc1ccc2cc(CN(CCN(C)C)C(=S)Nc3cccc(Cl)c3)c(=O)[nH]c2c1	none (no result: KLK5 inh, FXIa inh, Thrombin inh, FXIIa inh)
Cc1nn(-c2ccccc2)c(C)c1NC(=O)c1cccs1	KLK5 inh 50
CCCC1c2cccn2CCN1C(=O)COc1ncnc2ccccc12 (stereo not given)	none (no result: KLK5 inh, FXIa inh, Thrombin inh, FXIIa inh)
N#Cc1sc2nc(-c3ccccc3)cc(C(F)(F)F)c2c1N	Thrombin inh 50
CC1CCN(CC(=O)N2c3ccccc3Sc3cc4ccccc4cc32)CC1	PGE2 EP2 inh 45.9 (no result: KLK5 inh, FXIa inh, Thrombin inh, FXIIa inh)
COc1ccc(Cn2nc(-c3ccccc3)c(N3CCCCC3)cc2=O)cc1	none
C=C(C)Cn1c(SCc2ccc(Cl)cc2)nc2c1c(=O)n(C)c(=O)n2C	EP2 mod 80.1 (no result: KLK5 inh, FXIa inh, Thrombin inh, FXIIa inh)
CC(C)N(C(=O)CSc1nn2c(=O)c(C(C)(C)C)nnc2s1)c1ccccc1	none
CN1C(=O)/C(=C2\SC(=S)N(CCCCCC(=O)O)C2=O)c2ccccc21	EP2 mod 75
O=C1ON=C(c2ccccc2)/C1=C/c1ccco1	PGE2 EP2 inh 95.8 (no result: FXIIa inh)
COc1ccc(-c2cc(-c3cc(F)ccc3O)[nH]n2)cc1OC	PGE2 EP2 inh 66
COc1ccc(-c2[nH]ncc2-c2ccc3c(c2)OCCO3)c(O)c1	KLK5 inh 49.3, Thrombin inh 100.7
O=C1CCCN1c1ccc(S(=O)(=O)NC2(c3ccccc3F)CC2)cc1	none (no result: KLK5 inh, FXIa inh, Thrombin inh, FXIIa inh)
Clc1ccc2c(c1)N(CCCN1CCCC13CCCCC3)c1ccccc1S2	PGE2 EP2 inh 53 (no result: KLK5 inh, FXIa inh, Thrombin inh, FXIIa inh)
CC(C)(C)c1ccc(O)c(CN(Cc2cc(C(C)(C)C)ccc2O)C2CCCCC2)c1	PGE2 EP2 inh 64 (no result: KLK5 inh, FXIa inh, Thrombin inh, FXIIa inh)
O=C(NC(=S)Nc1ccccc1O)c1ccc(-c2ccc(Cl)cc2)o1	none
N#Cc1nc(-c2ccccc2Cl)oc1N1CCCCC1	EP2 mod 63
COc1ccc(Br)cc1C1Nc2ccccc2C2C=CCC21 (stereo not given)	none (no result: KLK5 inh, FXIa inh, Thrombin inh, FXIIa inh)
CC1(C)CC2CC(C)(CN2C(=O)c2cc(-c3ccccc3O)on2)C1 (stereo not given)	KLK5 inh 45
CC(=O)C1C(=O)N(c2ccc(Cl)cc2)C(N)=C(C#N)C1c1cc2c(C)cc(C)cc2[nH]c1=O (stereo not given)	none (no result: KLK5 inh, FXIa inh, Thrombin inh, FXIIa inh)
COc1cccc(C2(NC(=O)c3ccc(Cn4cc(Cl)cn4)o3)CCCC2)c1	none (no result: KLK5 inh, FXIa inh, Thrombin inh, FXIIa inh)
Nc1cc(-c2cccs2)nn(CC(=O)Nc2ccccc2)c1=O	none (no result: KLK5 inh, FXIa inh, Thrombin inh, FXIIa inh)
O=C(Nc1ccc(N2CCOCC2)cc1)C1CCCN(S(=O)(=O)c2ccccc2)C1 (stereo not given)	none
O=c1n(Cc2ccccc2)c2cc(Cl)cnc2n1Cc1ccccc1	EP2 mod 62
COc1ccc(-c2cc(C(F)(F)F)nc(SCC(=O)NC3CCCCCC3)n2)cc1OC	none (no result: KLK5 inh, FXIa inh, Thrombin inh, FXIIa inh)
CCCCc1[nH]c(=O)c(C#N)c2c1CCCC2	FXIIa inh 49
CCOC(=O)C1=C(C)NC(=S)N(C(C)=O)C1c1ccc(Cl)cc1 (stereo not given)	none
O=C(CSc1n[nH]c(-c2ccc(Cl)cc2)n1)Nc1cccc2ccccc12	none (no result: KLK5 inh, FXIa inh, Thrombin inh, FXIIa inh)
COCCCN1C(=O)C(O)=C(C(C)=O)C1c1ccc(O)c(OC)c1 (stereo not given)	none (no result: KLK5 inh, FXIa inh, Thrombin inh, FXIIa inh)
COc1ccc2c(c1)C(c1ccc([N+](=O)[O-])cc1)=NNC(c1ccco1)=N2	KLK5 inh 42.1
O=C(c1ccccc1)c1ccccc1NC(=O)C1CCCN1Cc1ccccc1 (stereo not given)	EP2 mod 72.8
COc1ccc(-c2nc3cnccn3c2NCc2ccccc2)cc1CO	none (no result: KLK5 inh, FXIa inh, Thrombin inh, PGE2 EP2 inh, FXIIa inh)
CCCc1nnc(NC(=O)c2cc(Cl)ccc2OC)s1	none (no result: KLK5 inh, FXIa inh, Thrombin inh, FXIIa inh)
CCC(C(=O)OC)n1cnc2scc(-c3ccc(Cl)cc3)c2c1=O (stereo not given)	none (no result: KLK5 inh, FXIa inh, Thrombin inh, FXIIa inh)
Cc1ccc(Oc2ccccc2/C=C2\SC(=O)N(C)C2=O)cc1	KLK5 inh 51
CCOc1ccccc1C(=O)Nc1nnc(SCC(=O)N2CCOCC2)s1	KLK5 inh 43, Thrombin inh 55
Cc1ccc2nc(C)/c(=N\O)c(C)nc2c1	KLK5 inh 51.1
O=C(N/N=C(\CC(=O)c1cccs1)C(F)(F)F)c1ccncc1	KLK5 inh 61
